Screens from PubChem.
Rows were chosen to be rich in hits. Some 5.9% of all compounds tested hit in one or more screens of this group.
T cruzi growth-1: inhibitors of T. cruzi proliferation; T. cruzi beta-gal in NIH3T3, GalScreen luminescence, 90 h; inhibition, % at 8.34 µM; hit rate 5.9% among 77,000;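 active = mean inhibition above about 93%, with at least 55% of replicates each passing it, limit read from the data, passing the limit was not always enough; inconclusive = only one of those two conditions holds; inactive = neither condition holds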
Pf Dd2 growth: inhibitors of Plasmodium falciparum Dd2 growth. P. falciparum Dd2 growth, SYBR Green, 72 h; stronger effect = lower value. activity change, % at 10 µM. hit rate 2.3% among 94,000; in the data active = activity change below about -80%; inconclusive = no clear call, values can overlap the other calls
IDH1 mut inh: blocks human IDH1 R132H reductase activity | inhibition, % at 10 µM | hit rate 0.18% among 70,000 | diaphorase/resazurin fluorescence, 60 min; in the data active = inhibition above about 34%; inconclusive = no clear call, values can overlap the other calls; inactive = below about 11%;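 also: 0% = DMSO and 100% = no enzyme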
Target sequence (O75874 whole entry R132H): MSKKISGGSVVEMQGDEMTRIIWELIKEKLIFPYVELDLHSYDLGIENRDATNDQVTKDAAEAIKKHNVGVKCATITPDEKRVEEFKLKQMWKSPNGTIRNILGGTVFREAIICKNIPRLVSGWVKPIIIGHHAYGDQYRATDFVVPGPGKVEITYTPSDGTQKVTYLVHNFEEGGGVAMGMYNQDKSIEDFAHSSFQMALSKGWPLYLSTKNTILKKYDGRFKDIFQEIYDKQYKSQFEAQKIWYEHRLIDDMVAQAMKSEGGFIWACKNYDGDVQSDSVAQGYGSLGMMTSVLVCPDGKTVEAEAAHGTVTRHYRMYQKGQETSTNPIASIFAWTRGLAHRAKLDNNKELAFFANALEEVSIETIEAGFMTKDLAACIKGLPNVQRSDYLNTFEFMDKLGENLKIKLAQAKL
KDM4C inh: KDM4C (human) demethylase inhibition. GST-KDM4C 2-372, H3K9me3 peptide, LANCE TR-FRET. Q9H3R0. inhibition, % at 12.5 µM. hit rate 0.15% among 96,000;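 active = mean replicate inhibition above about 25%, with at least 55% of replicates also reaching it, limit read from the data, passing the limit was not always enough; inconclusive = only one of those two conditions met; inactive = neither condition met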
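Material: N-terminal GST-fused human GASC-1 (KDM4C) fragment, residues 2-372. Input: 10 nM enzyme. Incubation: enzyme reaction 30 min, then detection 60 min, both room temperature. Doses: one test concentration per compound. Read-out basis: inhibition from TR-FRET ratio decrease. Detection: LANCE TR-FRET, excitation 340 nm, emissions 618 and 671 nm.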
T cruzi growth-2: blocks T. cruzi growth in NIH3T3 host cells; T. cruzi beta-gal in NIH3T3, GalScreen luminescence, 90 h; hit rate 72% among 5,600; shares compounds with T cruzi growth-1; inhibition, % at 8.35 µM;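 active = mean replicate inhibition above about 95% and at least 55% of replicates individually reaching it, limit read from the data; inconclusive = only one of the two criteria is met; inactive = neither criterion is met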
T cruzi growth-3: Trypanosoma cruzi proliferation inhibition; shares compounds with T cruzi growth-1; inhibition, % at 2.09 µM; hit rate 21% among 5,600; T. cruzi beta-gal in NIH3T3, GalScreen luminescence, 90 h;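 active = mean inhibition above about 95%, with at least 55% of replicates also reaching it, limit read from the data; inconclusive = meets just one of the two conditions; inactive = meets neither condition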;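 also: plate controls were neutral control median for no effect and positive control median for full effect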
3T3 cytotox: cytotoxicity in mouse NIH/3T3 fibroblasts; cytotoxicity (signal decrease), % at 8.35 µM; hit rate 14% among 5,600; AID 651742; shares compounds with T cruzi growth-1; NIH/3T3 viability, CellTiter-Glo ATP luminescence, 90 h;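 active = mean signal decrease across replicates above about 35% based on untreated-well scatter, with enough replicates individually passing, limit read from the data; inconclusive = no rule stated though some were filed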;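 also: 0% = median of neutral control wells and 100% = median of positive control wells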
NIH3T3 tox 2: NIH/3T3 (mouse) viability loss | shares compounds with T cruzi growth-1 | NIH/3T3 viability, CellTiter-Glo ATP luminescence, 90 h | inhibition, % at 24.9 µM | hit rate 56% among 5,600;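 active = mean loss of cell viability signal at or above a set limit, and enough replicates individually reaching it; inconclusive = meets only the mean limit or only the replicate share; inactive = meets neither condition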;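 also: 0% = median of neutral control wells and 100% = median of positive control wells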
* marks the source's active call; other numbers are inactive results.

What do the screens show for `COc1cccc(-c2ccc3c(c2)[C@@H]2[C@@H](CCN2C(=O)C2CC2)[C@@H](CO)N3)c1`?
Pf Dd2 growth: -64.9; KDM4C inh: -3.7

What do the screens show for `C[C@H](CO)N1C[C@H](C)[C@@H](CN(C)C(=O)c2ccc3c(c2)OCO3)Oc2cc(/C=C/c3ccccc3)ccc2S1(=O)=O`?
T cruzi growth-1: 118.9*; Pf Dd2 growth: -70.9; KDM4C inh: -4.1; T cruzi growth-2: 103.7*; T cruzi growth-3: 51.7; 3T3 cytotox: 8.1; NIH3T3 tox 2: 45.1*

Results for CCc1cccc(C)c1NC(=O)CSc1nnc(-c2cccnc2)n1C ?
IDH1 mut inh: 0.4

How did C[C@@H]1CN([C@H](C)CO)C(=O)c2c(c3ccccc3n2C)-c2ccccc2CO[C@H]1CN(C)S(=O)(=O)c1ccccc1 do in these assays?
T cruzi growth-1: 72.2; Pf Dd2 growth: -75.0; KDM4C inh: -7.2

Results for COc1ccc(CNC(=O)C[C@@H]2C[C@H]3c4cc(NC(=O)C5CCC5)ccc4O[C@H]3[C@H](CO)O2)cc1 ?
T cruzi growth-1: 176.7*; Pf Dd2 growth: -7.9; IDH1 mut inh: -2.1; KDM4C inh: 0.0; T cruzi growth-2: inconclusive; T cruzi growth-3: -0.7; 3T3 cytotox: 5.6; NIH3T3 tox 2: 17.8

What do the screens show for `Cc1cc2nn(-c3ccc(Cl)cc3)nc2cc1NC(=O)COc1ccccc1C`?
IDH1 mut inh: -0.1

How did COc1ccc2c3c([nH]c2c1)[C@@H](CO)N(C(=O)Nc1ccc(F)cc1)CC31CCN(C(=O)Cc2ccncc2)CC1 do in these assays?
Pf Dd2 growth: -76.0; KDM4C inh: 0.4

Results for C[C@@H]1CCCCO[C@H](CN(C)S(=O)(=O)c2cccs2)[C@@H](C)CN([C@@H](C)CO)C(=O)c2cc(NC(=O)Nc3ccccc3)ccc2O1 ?
T cruzi growth-1: inconclusive; IDH1 mut inh: 0.9; KDM4C inh: -0.2; T cruzi growth-2: 106.7*; T cruzi growth-3: 41.7; 3T3 cytotox: 8.2; NIH3T3 tox 2: 25.2

How did CCCC#Cc1ccc2c(c1)O[C@@H](CN(C)C(=O)c1ccncc1)[C@@H](C)CN([C@@H](C)CO)S2(=O)=O do in these assays?
T cruzi growth-1: 108.3*; Pf Dd2 growth: -34.1; IDH1 mut inh: -0.7; KDM4C inh: 1.0; T cruzi growth-2: 105.8*; T cruzi growth-3: 89.9; 3T3 cytotox: -3.3; NIH3T3 tox 2: 49.3*

Results for Cc1ccc(S(=O)(=O)Nc2ccc3c(c2)C(=O)N([C@H](C)CO)C[C@H](C)[C@H](CN(C)C(=O)Nc2ccc(C(F)(F)F)cc2)OCCCC[C@@H](C)O3)cc1 ?
T cruzi growth-1: 103.3*; Pf Dd2 growth: -51.1; IDH1 mut inh: 3.1; KDM4C inh: 1.4; T cruzi growth-2: 104.4*; T cruzi growth-3: 54.3; 3T3 cytotox: 40.0*; NIH3T3 tox 2: 47.9*

Results for CCCC#Cc1ccc2c(c1)O[C@@H](CN(C)C(=O)c1ccncc1)[C@@H](C)CN([C@H](C)CO)S2(=O)=O ?
T cruzi growth-1: 109.7*; Pf Dd2 growth: -41.8; IDH1 mut inh: -4.5; KDM4C inh: -2.5; T cruzi growth-2: 97.1*; T cruzi growth-3: 71.1; 3T3 cytotox: 8.0; NIH3T3 tox 2: 36.5*

How did C[C@@H]1CCCCO[C@@H](CN(C)S(=O)(=O)c2ccc(Cl)cc2)[C@@H](C)CN([C@H](C)CO)C(=O)c2cc(NC(=O)C3CCCCC3)ccc2O1 do in these assays?
T cruzi growth-1: -10.7; Pf Dd2 growth: -79.1; KDM4C inh: -1.7

How did C[C@H]1CN([C@@H](C)CO)C(=O)c2c(c3ccccc3n2C)-c2ccccc2CO[C@@H]1CN(C)C do in these assays?
T cruzi growth-1: 40.9; Pf Dd2 growth: -30.7; IDH1 mut inh: -0.6; KDM4C inh: 0.5

What do the screens show for `CO[C@H]1CN(C)C(=O)c2cc(NC(=O)C3CC3)ccc2OC[C@H](C)N(Cc2cc(F)ccc2F)C[C@@H]1C`?
T cruzi growth-1: 97.2*; Pf Dd2 growth: -76.6; IDH1 mut inh: -0.3; KDM4C inh: -0.9; T cruzi growth-2: 108.4*; T cruzi growth-3: 24.5; 3T3 cytotox: 20.6; NIH3T3 tox 2: 45.1*

Results for O=S(=O)(c1ccc(-c2cc(C(F)(F)F)on2)s1)N1CCc2c([nH]c3ccc(F)cc23)C1 ?
IDH1 mut inh: 1.1

Results for Cc1ccc(NC(=O)CN(c2c(C)cccc2C)S(C)(=O)=O)cc1C ?
IDH1 mut inh: -0.1

Results for COc1ccccc1CNC(=O)C[C@@H]1CC[C@H]2[C@@H](COC[C@@H](O)CN2Cc2cccc(-c3ccncc3)c2)O1 ?
T cruzi growth-1: 121.9*; KDM4C inh: -0.3; T cruzi growth-2: 81.8; T cruzi growth-3: 92.8; 3T3 cytotox: 48.1*; NIH3T3 tox 2: 43.6*

What do the screens show for `COc1cc(-c2nnc(SCC(=O)c3ccccc3)n2-c2ccccc2)cc(OC)c1OC`?
IDH1 mut inh: 0.1

What do the screens show for `C[C@@H]1CN([C@H](C)CO)C(=O)c2cccc(NC(=O)Nc3ccc(F)cc3)c2O[C@H]1CN(C)Cc1ccc(Oc2ccccc2)cc1`?
T cruzi growth-1: 115.5*; Pf Dd2 growth: -10.9; KDM4C inh: -0.9; T cruzi growth-2: 100.8*; T cruzi growth-3: 83.5; 3T3 cytotox: 1.3; NIH3T3 tox 2: 45.8*

How did C[C@@H]1CCCCO[C@H](CN(C)C(=O)Nc2ccc(C(F)(F)F)cc2)[C@H](C)CN([C@@H](C)CO)C(=O)c2cc(NC(=O)Nc3ccc(C(F)(F)F)cc3)ccc2O1 do in these assays?
T cruzi growth-1: 116.1*; Pf Dd2 growth: -54.5; KDM4C inh: -0.8; T cruzi growth-2: 108.0*; T cruzi growth-3: 113.3*; 3T3 cytotox: 0.9; NIH3T3 tox 2: -18.2

What do the screens show for `CCn1c(SCC(=O)Nc2sc3c(c2C#N)CCC(C(C)(C)C)C3)nnc1-c1cccc(C)c1` (stereo not drawn)?
IDH1 mut inh: 0.3
